{
  "source": "ChEMBL document CHEMBL3414437",
  "about": "“Synthesis of CDDO-amino acid-nitric oxide donor trihybrids as potential antitumor agents against both drug-sensitive and drug-resistant colon cancer” (J Med Chem, 2015)",
  "key": {"[1]": {"assay": "Antitumor activity against FU-resistant human HCT8 cells xenografted in nude BALB/c mouse assessed as reduction in tumor weight at 59.4 umol/kg administered as via oral gavage daily for 21 days", "assay_type": "functional", "conditions": "HCT-8, po, 504 h", "method_in_brief": "(§1)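 Male BALB/c nude mice, 6–8 weeks old, inoculated s.c. in the right flank with HCT-8/5-FU cells (2 × 10^6). Once tumors reached 180–200 mm3 (days 9–11), mice were randomized (n = 8) to daily oral gavage for 21 days in cremophor-EL/DMSO/PBS (1:1:8). Tumor volume = W2(L/2), caliper-measured every other day, blinded; tumors weighed at end.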"}, "Mus musculus [2]": {"tested_on": "Mus musculus", "assay": "Toxicity in nude BALB/c mouse xenografted with FU-resistant human HCT8 cells assessed as abnormal weight changes in kidney at 59.4 umol/kg administered as via oral gavage daily for 21 days", "assay_type": "organism-based, HCT-8", "conditions": "in vivo, 504 h", "method_in_brief": "(§2)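 Male BALB/c nude mice aged 6-8 weeks, implanted s.c. in the right flank with HCT-8/5-FU cells (2 × 10^6). Once tumors reached 180-200 mm3 (days 9-11), randomized to daily gavage for 21 days in cremophor-EL/DMSO/PBS (1:1:8), 0.2 mL. At the end, liver, kidney, lung and heart checked for size, colour and weight. n = 8 per group.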"}, "Mus musculus [3]": {"tested_on": "Mus musculus", "assay": "Toxicity in nude BALB/c mouse xenografted with FU-resistant human HCT8 cells assessed as abnormal weight changes in liver at 59.4 umol/kg administered as via oral gavage daily for 21 days", "assay_type": "organism-based, HCT-8", "conditions": "in vivo, 504 h", "method_in_brief": "(§3)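 Male BALB/c nude mice, 6-8 weeks old, inoculated s.c. in right flank with HCT-8/5-FU cells (2 × 10^6/mouse). Once tumors reached 180-200 mm3 (9-11 days post-implantation), mice were randomized and dosed by gavage daily for 21 consecutive days in cremophor-EL/DMSO/PBS (1:1:8) (vehicle alone 0.2 mL). Body weights recorded on day 1 and day 21. Organ size, color and weights were inspected for liver, kidney, lung and heart. n = 8 per group; mean ± SD.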"}, "[4]": {"target": "Multidrug resistance-associated protein 1 (Homo sapiens, UniProt P33527)", "sequence (P33527 whole entry)": "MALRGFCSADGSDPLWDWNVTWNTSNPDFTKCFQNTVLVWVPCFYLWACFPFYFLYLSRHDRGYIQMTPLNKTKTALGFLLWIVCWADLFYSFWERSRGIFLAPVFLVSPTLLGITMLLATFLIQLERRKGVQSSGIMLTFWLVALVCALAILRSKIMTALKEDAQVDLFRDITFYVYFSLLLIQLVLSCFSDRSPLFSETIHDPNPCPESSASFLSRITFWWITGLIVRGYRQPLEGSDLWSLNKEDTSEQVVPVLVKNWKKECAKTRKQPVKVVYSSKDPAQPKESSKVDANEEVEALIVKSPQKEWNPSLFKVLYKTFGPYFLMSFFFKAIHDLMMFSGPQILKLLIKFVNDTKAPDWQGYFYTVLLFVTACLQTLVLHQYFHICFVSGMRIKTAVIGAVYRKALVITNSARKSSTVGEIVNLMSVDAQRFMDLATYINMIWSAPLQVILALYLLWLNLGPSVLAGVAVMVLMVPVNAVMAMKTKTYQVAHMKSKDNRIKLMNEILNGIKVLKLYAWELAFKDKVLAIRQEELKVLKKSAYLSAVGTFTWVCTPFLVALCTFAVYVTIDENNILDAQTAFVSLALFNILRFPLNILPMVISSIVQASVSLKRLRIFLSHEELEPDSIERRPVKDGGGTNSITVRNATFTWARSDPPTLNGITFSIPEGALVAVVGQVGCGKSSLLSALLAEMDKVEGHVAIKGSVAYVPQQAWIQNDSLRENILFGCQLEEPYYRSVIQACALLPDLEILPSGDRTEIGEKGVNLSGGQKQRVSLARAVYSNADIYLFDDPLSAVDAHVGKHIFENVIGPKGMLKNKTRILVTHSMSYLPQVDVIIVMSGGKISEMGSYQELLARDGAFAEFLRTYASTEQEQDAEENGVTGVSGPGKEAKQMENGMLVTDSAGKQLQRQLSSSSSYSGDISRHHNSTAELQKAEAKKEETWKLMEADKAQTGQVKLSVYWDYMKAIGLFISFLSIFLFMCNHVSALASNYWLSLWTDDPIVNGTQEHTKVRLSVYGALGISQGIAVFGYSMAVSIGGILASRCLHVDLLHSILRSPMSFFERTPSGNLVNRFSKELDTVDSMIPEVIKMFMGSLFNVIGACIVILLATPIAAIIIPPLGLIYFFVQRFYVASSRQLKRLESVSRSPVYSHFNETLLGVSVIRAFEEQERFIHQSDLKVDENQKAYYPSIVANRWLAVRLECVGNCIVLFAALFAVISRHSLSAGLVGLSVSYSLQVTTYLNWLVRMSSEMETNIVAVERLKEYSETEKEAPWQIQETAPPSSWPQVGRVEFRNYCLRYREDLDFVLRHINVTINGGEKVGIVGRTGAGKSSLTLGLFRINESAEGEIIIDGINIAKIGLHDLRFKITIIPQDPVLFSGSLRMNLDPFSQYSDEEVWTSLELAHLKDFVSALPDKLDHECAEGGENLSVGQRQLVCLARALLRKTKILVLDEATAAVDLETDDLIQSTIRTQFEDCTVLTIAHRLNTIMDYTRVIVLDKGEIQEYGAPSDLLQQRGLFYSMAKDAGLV", "assay": "Induction of nitrosylation of MRP1 protein in FU-resistant human HCT8 cells at 1 uM incubated for 24 hrs by Western blotting method", "assay_type": "cell-based", "conditions": "hct-8, 24 h", "method_in_brief": "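HCT-8/5-FU cells (1 × 10^6) treated in duplicate for 24 h with 0.25, 0.5 or 1 µM test compound or 1 µM reference, with or without PTIO. Lysates immunoprecipitated overnight at 4 °C with anti-nitrotyrosine antibody on protein G beads. Eluates blotted with specific anti-Pgp, anti-MRP1 or anti-BCRP antibodies and quantified by densitometry. Mean ± SD of three experiments.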"}, "HCT-8 [5]": {"tested_on": "HCT-8", "assay": "Inhibition of BCRP protein expression in FU-resistant human HCT8 cells at 1 uM incubated for 24 hrs by Western blotting method", "assay_type": "functional, cell-based", "method_in_brief": "(§4)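 Cells (1 x 10^6) grown 24 h in 6 cm dishes, then exposed in duplicate for 24 h to 0.25, 0.5 or 1 µM compound, with or without PTIO. Lysates (20 µg/lane) were run on 7.5% SDS-PAGE, blotted to PVDF and blocked in 5% milk. HRP secondaries with ECL detection; bands quantified by densitometry against β-actin or GAPDH. Three separate experiments, mean ± SD.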"}, "Mus musculus [6]": {"tested_on": "Mus musculus", "assay": "Toxicity in nude BALB/c mouse xenografted with FU-resistant human HCT8 cells assessed as abnormal weight changes in lung at 59.4 umol/kg administered as via oral gavage daily for 21 days", "assay_type": "organism-based, HCT-8", "conditions": "in vivo, 504 h", "method_in_brief": "as §3"}, "Mus musculus [7]": {"tested_on": "Mus musculus", "assay": "Toxicity in nude BALB/c mouse xenografted with FU-resistant human HCT8 cells assessed as abnormal size changes in lung at 59.4 umol/kg administered as via oral gavage daily for 21 days", "assay_type": "organism-based, HCT-8", "conditions": "in vivo, 504 h", "method_in_brief": "as §2"}, "Mus musculus [8]": {"tested_on": "Mus musculus", "assay": "Toxicity in nude BALB/c mouse xenografted with FU-resistant human HCT8 cells assessed as abnormal color changes in lung at 59.4 umol/kg administered as via oral gavage daily for 21 days", "assay_type": "organism-based, HCT-8", "conditions": "in vivo, 504 h", "method_in_brief": "as §2"}, "HCT-8 [9]": {"tested_on": "HCT-8", "assay": "Inhibition of BCRP protein expression in FU-resistant human HCT8 cells at 0.25 to 1 uM incubated for 24 hrs by Western blotting method", "assay_type": "functional, cell-based", "method_in_brief": "as §4"}, "[10]": {"assay": "Antitumor activity against FU-resistant human HCT8 cells xenografted in nude BALB/c mouse assessed as reduction in tumor weight at 35.7 umol/kg administered as via oral gavage daily for 21 days", "assay_type": "functional", "conditions": "HCT-8, po, 504 h", "method_in_brief": "as §1"}, "Mus musculus [11]": {"tested_on": "Mus musculus", "assay": "Toxicity in ICR mouse assessed as body weight changes at 0.60 x 10^3 to 2.38 x 10^3 umol/kg administered as single dose via oral gavage measured up to 14 days post treatment", "assay_type": "organism-based", "conditions": "in vivo, 336 h", "method_in_brief": "(§5)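 Adult ICR mice of either sex were randomised and given a single oral gavage dose of 500, 1000, 1500 or 2000 mg/kg in cremophor-EL/DMSO/PBS (1:1:8). Survival, behaviour, water and food intake, body weight and activity were monitored for up to 14 days. Body weights were taken on days 0, 7 and 14.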"}, "[12]": {"target": "RAC-alpha serine/threonine-protein kinase (Homo sapiens) (UniProt P31749)", "sequence (P31749 whole entry)": "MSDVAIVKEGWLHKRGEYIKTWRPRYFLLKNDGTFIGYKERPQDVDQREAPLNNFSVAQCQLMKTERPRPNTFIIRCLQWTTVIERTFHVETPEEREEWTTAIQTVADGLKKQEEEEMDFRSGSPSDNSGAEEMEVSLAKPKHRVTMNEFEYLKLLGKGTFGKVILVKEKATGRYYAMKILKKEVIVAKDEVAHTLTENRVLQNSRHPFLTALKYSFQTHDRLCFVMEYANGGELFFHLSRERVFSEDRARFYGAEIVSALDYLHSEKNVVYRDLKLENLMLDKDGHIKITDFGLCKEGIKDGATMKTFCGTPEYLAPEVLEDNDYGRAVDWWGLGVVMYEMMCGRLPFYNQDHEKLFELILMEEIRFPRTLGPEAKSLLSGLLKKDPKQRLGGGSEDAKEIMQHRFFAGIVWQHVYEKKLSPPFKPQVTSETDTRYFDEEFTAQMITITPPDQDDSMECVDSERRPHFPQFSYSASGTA", "assay": "Inhibition of AKT protein phosphorylation in FU-resistant human HCT8 cells at 0.25 to 1 uM incubated for 24 hrs by Western blotting method", "assay_type": "cell-based", "conditions": "HCT-8", "method_in_brief": "as §4"}, "HCT-8 [13]": {"tested_on": "HCT-8", "assay": "Induction of nitric oxide release in 5-FU resistant human HCT8 cells at 150 uM incubated for 150 mins after 150 mins of pre-treatment with 0.75 uM to 192 uM pepT1 substrate Gly-Sar by Griess assay", "assay_type": "functional, cell-based", "method_in_brief": "(§6)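 Cells pretreated with Gly-Sar (0.75–192 µM, nine levels) for 150 min, then given compound at 150 µM for 150 min. Intracellular nitrite in lysates measured with Griess reagent (10 min, 37 °C, 540 nm) against a sodium nitrite standard curve. Mean ± SD of three experiments.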"}, "Mus musculus [14]": {"tested_on": "Mus musculus", "assay": "Toxicity in nude BALB/c mouse xenografted with FU-resistant human HCT8 cells assessed as abnormal weight changes in lung at 17.8 to 35.7 umol/kg administered as via oral gavage daily for 21 days", "assay_type": "organism-based, HCT-8", "conditions": "in vivo, 504 h", "method_in_brief": "as §3"}, "HCT-8 [15]": {"tested_on": "HCT-8", "assay": "Antiproliferative activity against 5-FU resistant human HCT8 cells assessed as inhibition of cell proliferation at 0.25 uM dosed 1 hr after NO scavenger carboxy-PTIO treatment and measured after 24 hrs by MTT assay", "assay_type": "functional"}, "HCT-8 [16]": {"tested_on": "HCT-8", "assay": "Inhibition of HIF-1alpha protein expression in FU-resistant human HCT8 cells at 0.25 to 1 uM incubated for 24 hrs by Western blotting method", "assay_type": "functional, cell-based", "method_in_brief": "as §4"}, "Mus musculus [17]": {"tested_on": "Mus musculus", "assay": "Toxicity in male ICR mouse assessed as body weight level at 2.38 x 10^3 umol/kg administered as single dose via oral gavage measured on day 7 post treatment (reference value: 19.8 +/- 0.92 g)", "assay_type": "organism-based", "conditions": "in vivo"}, "HCT-8 [18]": {"tested_on": "HCT-8", "assay": "Inhibition of MRP1 protein expression in FU-resistant human HCT8 cells at 0.25 to 1 uM incubated for 24 hrs by Western blotting method", "assay_type": "functional, cell-based", "method_in_brief": "as §4"}, "HCT-8 [19]": {"tested_on": "HCT-8", "assay": "Induction of nitric oxide release in human HCT8 cells at 150 uM incubated for 150 mins after 150 mins of pre-treatment with 0.75 uM to 192 uM pepT1 substrate Gly-Sar by Griess assay", "assay_type": "functional, cell-based", "method_in_brief": "as §6"}, "Mus musculus [20]": {"tested_on": "Mus musculus", "assay": "Toxicity in nude BALB/c mouse xenografted with FU-resistant human HCT8 cells assessed as abnormal weight changes in liver at 17.8 to 35.7 umol/kg administered as via oral gavage daily for 21 days", "assay_type": "organism-based, HCT-8", "conditions": "in vivo, 504 h", "method_in_brief": "as §2"}, "Mus musculus [21]": {"tested_on": "Mus musculus", "assay": "Toxicity in ICR mouse assessed as abnormality in eating behavior at 0.60 x 10^3 to 2.38 x 10^3 umol/kg administered as single dose via oral gavage measured up to 14 days post treatment", "assay_type": "organism-based", "conditions": "in vivo, 336 h", "method_in_brief": "as §5"}},
  "note": "Active and inactive are the calls of the source. The calls are words filed in the database; no cut-off is given here.",
  "data": [
    {"smiles": "COC(=O)[C@]12CCC(C)(C)C[C@H]1[C@H]1C(=O)C=C3[C@@]4(C)C=C(C#N)C(=O)C(C)(C)[C@@H]4CC[C@@]3(C)[C@]1(C)CC2", "note": "[BARDOXOLONE METHYL]", "values": [
      {"measurement": "inhibition in vivo at 59.4 µmol/kg", "setting": "[1]", "value": 58.4, "unit": "%"},
      {"measurement": "Activity", "setting": "Mus musculus [2]", "value": "Non-toxic"},
      {"measurement": "Activity", "setting": "Mus musculus [3]", "value": "Non-toxic"},
      {"measurement": "Activity", "setting": "[4]", "value": "Not Active"},
      {"measurement": "inhibition", "setting": "HCT-8 [5]", "value": "inactive"},
      {"measurement": "Activity", "setting": "Mus musculus [6]", "value": "Non-toxic"},
      {"measurement": "Activity", "setting": "Mus musculus [7]", "value": "Non-toxic"},
      {"measurement": "Activity", "setting": "Mus musculus [8]", "value": "Non-toxic"}
    ]},
    {"smiles": "CC1(C)CC[C@]2(C(=O)NCC(=O)OCC#CCOc3no[n+]([O-])c3S(=O)(=O)c3ccccc3)CC[C@]3(C)[C@H](C(=O)C=C4[C@@]5(C)C=C(C#N)C(=O)C(C)(C)[C@@H]5CC[C@]43C)[C@@H]2C1", "values": [
      {"measurement": "inhibition", "setting": "HCT-8 [9]", "value": "Dose-dependent effect"},
      {"measurement": "inhibition in vivo at 35.7 µmol/kg", "setting": "[10]", "value": 60.8, "unit": "%"},
      {"measurement": "Activity", "setting": "Mus musculus [11]", "value": "Non-toxic"},
      {"measurement": "inhibition", "setting": "[12]", "value": "Dose-dependent effect"},
      {"measurement": "Activity", "setting": "HCT-8 [13]", "value": "inactive"},
      {"measurement": "Activity", "setting": "Mus musculus [14]", "value": "Non-toxic"},
      {"measurement": "inhibition", "setting": "HCT-8 [15]", "value": "inactive"},
      {"measurement": "inhibition", "setting": "HCT-8 [16]", "value": "Dose-dependent effect"},
      {"measurement": "Activity", "setting": "Mus musculus [17]", "value": 26.7, "unit": "g"},
      {"measurement": "inhibition", "setting": "HCT-8 [18]", "value": "Dose-dependent effect"},
      {"measurement": "Activity", "setting": "HCT-8 [19]", "value": "inactive"},
      {"measurement": "Activity", "setting": "Mus musculus [20]", "value": "Non-toxic"},
      {"measurement": "Activity", "setting": "Mus musculus [21]", "value": "Non-toxic"}
    ]}
  ]
}
